Reference: ChEMBL document CHEMBL3232892, “Inhibition of cellular proliferation and induction of apoptosis in human lung adenocarcinoma A549 cells by T-type calcium channel antagonist” (Bioorg Med Chem Lett, 2014)
The source made the active and inactive calls. The calls are words filed in the database; no cut-off is given here.

Columns and labels:
A549 [1] = assay: Cell cycle arrest in human A549 cells assessed as accumulation at G2/M phase at 5 uM after 24 hrs by flow cytometry (reference value: 21.6 %); type: functional
A549 [2] = assay: Cell cycle arrest in human A549 cells assessed as accumulation at S phase at 5 uM after 24 hrs by flow cytometry (reference value: 17.6 %); type: functional
[3] = (§1) Cytotoxicity against human MIAPaCa2 cells after 48 hrs by MTT assay; type: functional, cell-based; conditions: MIA PaCa-2, 48 h
Outline: (§2)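 Cells seeded and grown 24 h, then exposed 48 h to a range of concentrations in DMSO (final 0.1%), with vehicle controls at equal DMSO. Medium replaced with 0.5 mg/mL MTT in RPMI with 10% FBS for 2 h at 37 °C, reduced dye dissolved in DMSO, absorbance read at 540 nm. Triplicates; IC50 from dose–response.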

A549 [4] = assay: Cell cycle arrest in human A549 cells assessed as accumulation at S phase at 5 uM after 48 hrs by flow cytometry (reference value: 12.0 %); type: functional
A549 [5] = assay: Cell cycle arrest in human A549 cells assessed as accumulation at sub-G1 phase at 5 uM after 48 hrs by flow cytometry (reference value: 4.9 %); type: functional
A549 [6] = assay: Selectivity ratio of IC50 for human A549 cells to IC50 for human MIAPaCa2 cells; type: functional
A549 [7] = assay: Cell cycle arrest in human A549 cells assessed as accumulation at sub-G1 phase at 5 uM after 24 hrs by flow cytometry (reference value: 7.8 %); type: functional
A549 [8] = assay: Cell cycle arrest in human A549 cells assessed as accumulation at G2/M phase at 5 uM after 48 hrs by flow cytometry (reference value: 25.4 %); type: functional
A549 [9] = assay: Cell cycle arrest in human A549 cells assessed as accumulation at G0/G1 phase at 5 uM after 24 hrs by flow cytometry (reference value: 53.1 %); type: functional
A549 [10] = assay: Cytotoxicity against human A549 cells after 48 hrs by MTT assay; type: functional, cell-based; conditions: for IC50: A549, 48 h; outline: as §2
[11] = target: T1, Voltage-dependent T-type calcium channel subunit alpha-1G (Homo sapiens, UniProt O43497); assay: Inhibition of T-type CaV3.1 channel (unknown origin) expressed in HEK293 cells assessed as inhibition of calcium current at 1 uM by whole cell patch-clamp method; type: cell-based
T1 sequence (O43497 whole entry): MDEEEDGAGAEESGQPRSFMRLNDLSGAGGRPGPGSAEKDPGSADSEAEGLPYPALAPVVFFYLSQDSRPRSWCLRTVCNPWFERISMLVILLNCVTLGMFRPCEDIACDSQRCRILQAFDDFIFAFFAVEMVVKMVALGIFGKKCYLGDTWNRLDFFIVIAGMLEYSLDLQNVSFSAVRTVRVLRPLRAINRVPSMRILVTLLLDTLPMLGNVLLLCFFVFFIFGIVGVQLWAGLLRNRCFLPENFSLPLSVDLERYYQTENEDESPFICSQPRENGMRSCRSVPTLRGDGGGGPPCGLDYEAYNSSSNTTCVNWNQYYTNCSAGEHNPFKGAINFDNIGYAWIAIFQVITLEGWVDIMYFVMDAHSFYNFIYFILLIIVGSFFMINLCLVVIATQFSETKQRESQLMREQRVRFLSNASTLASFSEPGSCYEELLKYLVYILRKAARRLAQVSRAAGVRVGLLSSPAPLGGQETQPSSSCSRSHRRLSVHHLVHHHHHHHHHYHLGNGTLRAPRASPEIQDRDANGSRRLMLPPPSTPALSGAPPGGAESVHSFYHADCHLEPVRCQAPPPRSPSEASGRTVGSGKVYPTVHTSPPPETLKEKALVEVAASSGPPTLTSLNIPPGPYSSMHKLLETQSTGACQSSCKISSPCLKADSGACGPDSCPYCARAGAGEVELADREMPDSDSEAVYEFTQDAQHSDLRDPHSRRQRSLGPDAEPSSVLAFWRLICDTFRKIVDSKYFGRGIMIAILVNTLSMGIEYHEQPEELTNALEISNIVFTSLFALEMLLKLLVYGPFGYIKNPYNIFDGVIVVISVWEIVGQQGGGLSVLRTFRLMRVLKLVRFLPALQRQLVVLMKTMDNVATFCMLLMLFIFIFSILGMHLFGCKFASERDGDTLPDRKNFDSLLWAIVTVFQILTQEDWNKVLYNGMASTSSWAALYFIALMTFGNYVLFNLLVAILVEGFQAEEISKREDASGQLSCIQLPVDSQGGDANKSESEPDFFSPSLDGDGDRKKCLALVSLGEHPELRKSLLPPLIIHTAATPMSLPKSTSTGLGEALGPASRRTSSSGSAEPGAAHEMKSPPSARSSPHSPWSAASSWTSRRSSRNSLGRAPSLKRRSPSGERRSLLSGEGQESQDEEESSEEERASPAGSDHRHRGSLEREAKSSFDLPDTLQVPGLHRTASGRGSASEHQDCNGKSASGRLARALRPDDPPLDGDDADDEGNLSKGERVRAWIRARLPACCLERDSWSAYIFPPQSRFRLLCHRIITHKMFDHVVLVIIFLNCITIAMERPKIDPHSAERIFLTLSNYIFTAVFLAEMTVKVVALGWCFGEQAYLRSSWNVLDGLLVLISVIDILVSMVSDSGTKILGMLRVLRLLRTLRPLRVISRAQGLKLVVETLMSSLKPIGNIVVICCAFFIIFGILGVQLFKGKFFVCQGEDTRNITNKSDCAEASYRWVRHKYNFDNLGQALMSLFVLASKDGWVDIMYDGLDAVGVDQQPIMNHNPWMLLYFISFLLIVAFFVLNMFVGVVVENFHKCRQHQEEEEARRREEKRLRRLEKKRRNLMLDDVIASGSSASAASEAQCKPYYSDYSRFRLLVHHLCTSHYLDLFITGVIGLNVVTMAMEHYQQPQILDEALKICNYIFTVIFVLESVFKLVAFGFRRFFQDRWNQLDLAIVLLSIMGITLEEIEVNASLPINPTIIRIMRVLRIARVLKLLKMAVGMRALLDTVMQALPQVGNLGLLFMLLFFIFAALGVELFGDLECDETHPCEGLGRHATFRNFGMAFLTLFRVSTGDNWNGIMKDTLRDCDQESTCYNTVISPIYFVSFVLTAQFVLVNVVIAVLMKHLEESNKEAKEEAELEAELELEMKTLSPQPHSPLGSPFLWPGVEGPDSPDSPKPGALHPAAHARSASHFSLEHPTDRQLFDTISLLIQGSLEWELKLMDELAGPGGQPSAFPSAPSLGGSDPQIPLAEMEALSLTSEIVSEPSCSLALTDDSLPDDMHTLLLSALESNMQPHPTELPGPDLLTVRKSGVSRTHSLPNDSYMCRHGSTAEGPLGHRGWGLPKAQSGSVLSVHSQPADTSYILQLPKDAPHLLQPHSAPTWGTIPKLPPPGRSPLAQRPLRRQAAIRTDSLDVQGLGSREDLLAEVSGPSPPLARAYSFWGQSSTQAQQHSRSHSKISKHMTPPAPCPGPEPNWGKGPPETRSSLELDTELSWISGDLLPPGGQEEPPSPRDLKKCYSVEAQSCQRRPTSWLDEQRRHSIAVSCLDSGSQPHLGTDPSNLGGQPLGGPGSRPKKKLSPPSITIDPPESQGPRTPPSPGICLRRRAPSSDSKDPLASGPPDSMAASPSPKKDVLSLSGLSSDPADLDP

A549 [12] = assay: Cell cycle arrest in human A549 cells assessed as accumulation at G0/G1 phase at 5 uM after 48 hrs by flow cytometry (reference value: 57.8 %); type: functional
[13] = target: T1, Voltage-dependent T-type calcium channel subunit alpha-1G; assay: Inhibition of T-type CaV3.1 channel (unknown origin) expressed in HEK293 cells assessed as inhibition of calcium current by whole cell patch-clamp method; type: cell-based
A549 [14] = assay: Induction of apoptosis in human A549 cells assessed as viable cells at 5 uM after 24 hrs by annexin V/PI staining-based FACS analysis (reference value: 91.1 %); conditions: A549, 24 h
MIA PaCa-2 [15] = assay: as §1; type: functional, cell-based; outline: as §2
A549 [16] = assay: Induction of apoptosis in human A549 cells assessed as late apoptotic cells at 1 uM after 24 hrs by annexin V/PI staining-based FACS analysis (reference value: 3.5 %)
A549 [17] = assay: Induction of apoptosis in human A549 cells assessed as increase in PARP protein cleavage at 5 uM after 24 hrs by Western blot analysis; type: functional, cell-based
Outline: (§3)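 Cells treated 24 h without compound or at 1, 3 or 5 µM. Pro-caspase-3, pro-caspase-9 and PARP cleavage assessed by Western blot.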

A549 [18] = assay: Induction of apoptosis in human A549 cells assessed as early apoptotic cells at 3 uM after 24 hrs by annexin V/PI staining-based FACS analysis (reference value: 2.6 %)
A549 [19] = assay: Induction of apoptosis in human A549 cells assessed as necrotic cells at 5 uM after 24 hrs by annexin V/PI staining-based FACS analysis (reference value: 2.8 %)
A549 [20] = assay: Induction of apoptosis in human A549 cells assessed as viable cells at 1 uM after 24 hrs by annexin V/PI staining-based FACS analysis (reference value: 91.1 %); conditions: A549, 24 h
A549 [21] = assay: Induction of apoptosis in human A549 cells assessed as reduction in pro-caspase-9 expression at 5 uM after 24 hrs by Western blot analysis; type: functional, cell-based; outline: as §3
A549 [22] = assay: Induction of apoptosis in human A549 cells assessed as viable cells at 3 uM after 24 hrs by annexin V/PI staining-based FACS analysis (reference value: 91.1 %); conditions: A549, 24 h
A549 [23] = assay: Induction of apoptosis in human A549 cells assessed as necrotic cells at 1 uM after 24 hrs by annexin V/PI staining-based FACS analysis (reference value: 2.8 %)
MIA PaCa-2 [24] = assay: Ratio of KYS05090 IC50 to compound IC50 for human MIAPaCa2 cells after 48 hrs by MTT assay; type: functional
A549 [25] = assay: Induction of apoptosis in human A549 cells assessed as necrotic cells at 3 uM after 24 hrs by annexin V/PI staining-based FACS analysis (reference value: 2.8 %)
A549 [26] = assay: Induction of apoptosis in human A549 cells assessed as early apoptotic cells at 5 uM after 24 hrs by annexin V/PI staining-based FACS analysis (reference value: 2.6 %)
A549 [27] = assay: Induction of apoptosis in human A549 cells assessed as late apoptotic cells at 3 uM after 24 hrs by annexin V/PI staining-based FACS analysis (reference value: 3.5 %)
A549 [28] = assay: Induction of apoptosis in human A549 cells assessed as reduction in pro-caspase-3 expression at 5 uM after 24 hrs by Western blot analysis; type: functional, cell-based; outline: as §3
A549 [29] = assay: Ratio of KYS05090 IC50 to compound IC50 for human A549 cells after 48 hrs by MTT assay; type: functional
A549 [30] = assay: Induction of apoptosis in human A549 cells assessed as early apoptotic cells at 1 uM after 24 hrs by annexin V/PI staining-based FACS analysis (reference value: 2.6 %)
A549 [31] = assay: Induction of apoptosis in human A549 cells assessed as late apoptotic cells at 5 uM after 24 hrs by annexin V/PI staining-based FACS analysis (reference value: 3.5 %)
A549 [32] = assay: Cell cycle arrest in human A549 cells assessed as accumulation at S phase at 10 uM after 48 hrs by flow cytometry (reference value: 12.0 %); type: functional
A549 [33] = assay: Cell cycle arrest in human A549 cells assessed as accumulation at S phase at 10 uM after 24 hrs by flow cytometry (reference value: 17.6 %); type: functional
A549 [34] = assay: Cell cycle arrest in human A549 cells assessed as accumulation at G0/G1 phase at 10 uM after 48 hrs by flow cytometry (reference value: 57.8 %); type: functional
A549 [35] = assay: Cell cycle arrest in human A549 cells assessed as accumulation at G0/G1 phase at 10 uM after 24 hrs by flow cytometry (reference value: 53.1 %); type: functional
A549 [36] = assay: Cell cycle arrest in human A549 cells assessed as accumulation at G2/M phase at 10 uM after 48 hrs by flow cytometry (reference value: 25.4 %); type: functional
A549 [37] = assay: Cell cycle arrest in human A549 cells assessed as accumulation at sub-G1 phase at 10 uM after 48 hrs by flow cytometry (reference value: 4.9 %); type: functional
A549 [38] = assay: Cell cycle arrest in human A549 cells assessed as accumulation at G2/M phase at 10 uM after 24 hrs by flow cytometry (reference value: 21.6 %); type: functional
A549 [39] = assay: Cell cycle arrest in human A549 cells assessed as accumulation at sub-G1 phase at 10 uM after 24 hrs by flow cytometry (reference value: 7.8 %); type: functional

SMILES: CN(C)CCCCCN(C)C1=Nc2ccccc2C(CC(=O)NCc2ccccc2)N1c1ccc(-c2ccccc2)cc1.Cl.Cl (stereo unspecified)
- Activity (A549 [1]): 2.2%
- Activity (A549 [2]): 8.8%
- IC50 [3]: 1.94 µM
- Activity (A549 [4]): 0.6%
- Activity (A549 [5]): 98.1%
- Ratio IC50 (A549 [6]): 2
- Activity (A549 [7]): 55.3%
- Activity (A549 [8]): 0.1%
- Activity (A549 [9]): 33.6%
- IC50 (A549 [10]): 4.07 µM
- inhibition [11]: 76.6%
- Activity (A549 [12]): 1.2%

SMILES: CN(C)CCN1CCN(C2=Nc3ccccc3C(CC(=O)NCc3ccc([N+](=O)[O-])cc3)N2c2ccc(-c3ccccc3)cc2)CC1.Cl (stereo unspecified)
- IC50 [3]: 2.18 µM
- Ratio IC50 (A549 [6]): 2
- IC50 (A549 [10]): 4.69 µM
- inhibition [11]: 38.1%

SMILES: COc1ccc(CNC(=O)CC2c3ccccc3N=C(N(C)CCCCCCN(C)C)N2c2ccc3ccccc3c2)cc1.Cl (stereo unspecified)
- IC50 [3]: 3.99 µM
- Ratio IC50 (A549 [6]): 2
- IC50 (A549 [10]): 6.65 µM
- IC50 [13]: 0.73 µM
- inhibition [11]: 55.2%

SMILES: CN(C)CCN1CCN(C2=Nc3ccccc3C(CC(=O)NCc3ccc(N(S(C)(=O)=O)S(C)(=O)=O)cc3)N2c2ccc(-c3ccccc3)cc2)CC1.Cl (stereo unspecified)
- IC50 [3]: 16.1 µM
- Ratio IC50 (A549 [6]): 2
- IC50 (A549 [10]): 20.7 µM
- IC50 [13]: 0.52 µM
- inhibition [11]: 64.3%

SMILES: CN(C)CCN1CCN(C2=Nc3ccccc3C(CC(=O)NCc3ccccc3)N2c2ccc(C3CCCCC3)cc2)CC1.Cl (stereo unspecified)
- Activity (A549 [1]): 16%
- Activity (A549 [2]): 12.8%
- viability at 5 µM (A549 [14]): 53.4%
- IC50 [3]: 0.93 µM
- inhibition (MIA PaCa-2 [15]): Dose-dependent effect
- Activity (A549 [16]): 3.2%
- Activity (A549 [4]): 4.6%
- Activity (A549 [17]): Active
- Activity (A549 [5]): 77.8%
- Activity (A549 [18]): 30.4%
- Activity (A549 [19]): 1.3%
- viability at 1 µM (A549 [20]): 91.8%
- Activity (A549 [21]): Active
- Ratio IC50 (A549 [6]): 2
- viability at 3 µM (A549 [22]): 67.4%
- Activity (A549 [23]): 2.5%
- Ratio IC50 (MIA PaCa-2 [24]): 2
- Activity (A549 [7]): 15.8%
- Activity (A549 [25]): 0.3%
- Activity (A549 [8]): 1.9%
- Activity (A549 [26]): 32.1%
- Activity (A549 [9]): 55.4%
- inhibition (A549 [10]): Dose-dependent effect
- IC50 (A549 [10]): 2.25 µM
- IC50 [13]: 1.04 µM
- inhibition [11]: 53.2%
- Activity (A549 [12]): 15.7%
- Activity (A549 [27]): 1.9%
- Activity (A549 [28]): Active
- Ratio IC50 (A549 [29]): 2
- Activity (A549 [30]): 2.5%
- Activity (A549 [31]): 13.3%

SMILES: CN(C)CCCCCCN(C)C1=Nc2ccccc2C(CC(=O)NCc2ccccc2)N1c1ccc2ccccc2c1.Cl (stereo unspecified)
- IC50 [3]: 2.54 µM
- Ratio IC50 (A549 [6]): 2
- IC50 (A549 [10]): 5.44 µM
- inhibition [11]: 26.4%

SMILES: CC(C)c1ccc(N2C(N3CCN(CCN(C)C)CC3)=Nc3ccccc3C2CC(=O)NCc2ccccc2)cc1.Cl (stereo unspecified)
- IC50 [3]: 3.02 µM
- Ratio IC50 (A549 [6]): 2
- IC50 (A549 [10]): 7.57 µM
- inhibition [11]: 39.2%

SMILES: CN(C)C(=O)NCCCN(C)C1=Nc2ccccc2C(CC(=O)NCc2ccc(F)cc2)N1c1ccc(-c2ccccc2)cc1.Cl (stereo unspecified)
- IC50 [3]: 7.43 µM
- Ratio IC50 (A549 [6]): 2
- IC50 (A549 [10]): 15 µM
- IC50 [13]: 0.6 µM
- inhibition [11]: 53.5%

SMILES: COCC(=O)O[C@]1(CCN(C)CCCc2nc3ccccc3[nH]2)CCc2cc(F)ccc2[C@@H]1C(C)C [MIBEFRADIL]
- Activity (A549 [32]): 12%
- IC50 [3]: 18.4 µM
- Activity (A549 [33]): 10.9%
- Activity (A549 [34]): 66.8%
- Activity (A549 [35]): 66.1%
- Activity (A549 [36]): 11.2%
- Activity (A549 [37]): 10%
- Activity (A549 [38]): 13.4%
- IC50 (A549 [10]): 24.8 µM
- Activity (A549 [39]): 9.6%

SMILES: CN(C)CCN1CCN(C2=Nc3ccccc3C(CC(=O)OCc3ccccc3)N2c2ccc(-c3ccccc3)cc2)CC1 (stereo unspecified)
- IC50 [3]: 2.7 µM
- Ratio IC50 (A549 [6]): 2
- IC50 (A549 [10]): 4.29 µM
- IC50 [13]: 1.81 µM
- inhibition [11]: 46.4%
